Assay results taken from ChEMBL document CHEMBL3734675, “Synthesis, antimycobacterial and antibacterial activity of fluoroquinolone derivatives containing an 3-alkoxyimino-4-(cyclopropylanimo)methylpyrrolidine moiety” (2015).
Converted amounts (≈) assume the structure as drawn.

Legend:
Assay type in all cases: functional
[1] = test system: Enterococcus faecalis; test: Antibacterial activity against Enterococcus faecalis 14-1 after 18 to 24 hrs by two-fold serial dilution method
Procedure, shortened: (§1)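 Twofold serial dilution in agar media against Gram-positive and Gram-negative strains. Plates incubated at 35 °C for 18–24 h. MIC read as the lowest compound concentration giving complete inhibition of bacterial growth.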

[2] = test system: Escherichia coli; test: Antibacterial activity against extended-spectrum beta-lactamase producing Escherichia coli 14-2 after 18 to 24 hrs by two-fold serial dilution method; procedure, shortened: as §1
[3] = test system: Staphylococcus aureus; test: Antibacterial activity against Staphylococcus aureus CMCC 26003 after 18 to 24 hrs by two-fold serial dilution method; procedure, shortened: as §1
[4] = test system: Staphylococcus epidermidis; test: Antibacterial activity against methicillin-resistant Staphylococcus epidermidis 14-37 after 18 to 24 hrs by two-fold serial dilution method
Procedure, shortened: (§2)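 Agar media, standard twofold serial dilution. MIC is the lowest concentration giving complete inhibition of bacterial growth after incubation at 35 °C for 18–24 h. Ciprofloxacin and levofloxacin were run as comparators.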

[5] = test system: Staphylococcus epidermidis; test: Antibacterial activity against methicillin-sensitive Staphylococcus epidermidis 14-2 after 18 to 24 hrs by two-fold serial dilution method; procedure, shortened: as §1
[6] = test system: Pseudomonas aeruginosa; test: Antibacterial activity against Pseudomonas aeruginosa ATCC 27853 after 18 to 24 hrs by two-fold serial dilution method; procedure, shortened: as §1
[7] = test system: Enterococcus faecium; test: Antibacterial activity against Enterococcus faecium 14-6 after 18 to 24 hrs by two-fold serial dilution method; procedure, shortened: as §1
[8] = test system: Klebsiella pneumoniae; test: Antibacterial activity against Klebsiella pneumoniae 14-3 after 18 to 24 hrs by two-fold serial dilution method; procedure, shortened: as §1
[9] = test system: Escherichia coli; test: Antibacterial activity against Escherichia coli 14-2 after 18 to 24 hrs by two-fold serial dilution method; procedure, shortened: as §1
[10] = test system: Staphylococcus epidermidis; test: Antibacterial activity against methicillin-resistant Staphylococcus epidermidis 14-39 after 18 to 24 hrs by two-fold serial dilution method; procedure, shortened: as §2
[11] = test system: Staphylococcus epidermidis; test: Antibacterial activity against methicillin-resistant Staphylococcus epidermidis 14-22 after 18 to 24 hrs by two-fold serial dilution method; procedure, shortened: as §2
[12] = test system: Klebsiella pneumoniae; test: Antibacterial activity against extended-spectrum beta-lactamase producing Klebsiella pneumoniae 14-18 after 18 to 24 hrs by two-fold serial dilution method; procedure, shortened: as §1
[13] = test system: Pseudomonas aeruginosa; test: Antibacterial activity against Pseudomonas aeruginosa 14-15 after 18 to 24 hrs by two-fold serial dilution method; procedure, shortened: as §1
[14] = test system: Staphylococcus aureus; test: Antibacterial activity against methicillin-resistant Staphylococcus aureus 14-5 after 18 to 24 hrs by two-fold serial dilution method; procedure, shortened: as §2
[15] = test system: Pseudomonas aeruginosa; test: Antibacterial activity against Pseudomonas aeruginosa 14-16 after 18 to 24 hrs by two-fold serial dilution method; procedure, shortened: as §1
[16] = test system: Staphylococcus aureus; test: Antibacterial activity against methicillin-sensitive Staphylococcus aureus 14-4 after 18 to 24 hrs by two-fold serial dilution method; procedure, shortened: as §1
[17] = test system: Klebsiella pneumoniae; test: Antibacterial activity against Klebsiella pneumoniae 14-2 after 18 to 24 hrs by two-fold serial dilution method; procedure, shortened: as §1
[18] = test system: Staphylococcus aureus; test: Antibacterial activity against methicillin-sensitive Staphylococcus aureus 14-3 after 18 to 24 hrs by two-fold serial dilution method; procedure, shortened: as §1
[19] = test system: Enterococcus faecium; test: Antibacterial activity against Enterococcus faecium 14-2 after 18 to 24 hrs by two-fold serial dilution method; procedure, shortened: as §1
[20] = test system: Staphylococcus aureus; test: Antibacterial activity against methicillin-resistant Staphylococcus aureus 14-4 after 18 to 24 hrs by two-fold serial dilution method; procedure, shortened: as §2
[21] = test system: Enterococcus faecium; test: Antibacterial activity against Enterococcus faecium 14-5 after 18 to 24 hrs by two-fold serial dilution method; procedure, shortened: as §1
[22] = test system: Escherichia coli; test: Antibacterial activity against extended-spectrum beta-lactamase producing Escherichia coli 14-1 after 18 to 24 hrs by two-fold serial dilution method; procedure, shortened: as §1
[23] = test system: Staphylococcus aureus; test: Antibacterial activity against methicillin-sensitive Staphylococcus aureus 14-1 after 18 to 24 hrs by two-fold serial dilution method; procedure, shortened: as §1
[24] = test system: Streptococcus pneumoniae; test: Antibacterial activity against methicillin-resistant Streptococcus pneumoniae ATCC 19615 after 18 to 24 hrs by two-fold serial dilution method; procedure, shortened: as §2
[25] = test system: Enterococcus faecalis; test: Antibacterial activity against Enterococcus faecalis 14-2 after 18 to 24 hrs by two-fold serial dilution method; procedure, shortened: as §1
[26] = test system: Klebsiella pneumoniae; test: Antibacterial activity against extended-spectrum beta-lactamase producing Klebsiella pneumoniae 14-19 after 18 to 24 hrs by two-fold serial dilution method; procedure, shortened: as §1
[27] = test system: Staphylococcus epidermidis; test: Antibacterial activity against methicillin-resistant Staphylococcus epidermidis 14-21 after 18 to 24 hrs by two-fold serial dilution method; procedure, shortened: as §2
[28] = test system: Pseudomonas aeruginosa; test: Antibacterial activity against Pseudomonas aeruginosa 14-14 after 18 to 24 hrs by two-fold serial dilution method; procedure, shortened: as §1
[29] = test system: Escherichia coli; test: Antibacterial activity against Escherichia coli ATCC 25922 after 18 to 24 hrs by two-fold serial dilution method; procedure, shortened: as §1
[30] = test system: Klebsiella pneumoniae; test: Antibacterial activity against Klebsiella pneumoniae 14-4 after 18 to 24 hrs by two-fold serial dilution method; procedure, shortened: as §1
[31] = test system: Klebsiella pneumoniae; test: Antibacterial activity against extended-spectrum beta-lactamase producing Klebsiella pneumoniae 14-17 after 18 to 24 hrs by two-fold serial dilution method; procedure, shortened: as §1
[32] = test system: Escherichia coli; test: Antibacterial activity against Escherichia coli 14-1 after 18 to 24 hrs by two-fold serial dilution method; procedure, shortened: as §1
[33] = test system: Pseudomonas aeruginosa; test: Antibacterial activity against Pseudomonas aeruginosa 14-9 after 18 to 24 hrs by two-fold serial dilution method; procedure, shortened: as §1
[34] = test system: Klebsiella pneumoniae; test: Antibacterial activity against Klebsiella pneumoniae 14-1 after 18 to 24 hrs by two-fold serial dilution method; procedure, shortened: as §1

SMILES	MIC [1]	MIC [2]	MIC [3]	MIC [4]	MIC [5]	MIC [6]	MIC [7]	MIC [8]	MIC [9]	MIC [10]	MIC [11]	MIC [12]	MIC [13]	MIC [14]	MIC [15]	MIC [16]	MIC [17]	MIC [18]	MIC [19]	MIC [20]	further results
CO/N=C1/CN(c2c(F)cc3c(=O)c(C(=O)O)cn4c3c2OC[C@@H]4C)CC1CNC1CC1 (some centres not stated)	> 64 mg/L	> 64 mg/L	4 mg/L (≈ 9 µM)	64 mg/L (≈ 144 µM)	> 64 mg/L	64 mg/L (≈ 144 µM)	> 128 mg/L	> 64 mg/L	> 64 mg/L	> 64 mg/L	> 64 mg/L	4 mg/L (≈ 9 µM)	> 64 mg/L	64 mg/L (≈ 144 µM)	64 mg/L (≈ 144 µM)	16 mg/L (≈ 36 µM)	32 mg/L (≈ 72 µM)	16 mg/L (≈ 36 µM)	> 64 mg/L	> 64 mg/L	MIC [21]: 64 mg/L (≈ 144 µM); MIC [22]: > 64 mg/L; MIC [23]: 64 mg/L (≈ 144 µM); MIC [24]: 8 mg/L (≈ 18 µM); MIC [25]: 16 mg/L (≈ 36 µM); MIC [26]: 8 mg/L (≈ 18 µM); MIC [27]: > 64 mg/L; MIC [28]: > 64 mg/L; MIC [29]: 0.5 mg/L (≈ 1.12 µM); MIC [30]: > 64 mg/L; MIC [31]: 4 mg/L (≈ 9 µM); MIC [32]: > 64 mg/L; MIC [33]: 64 mg/L (≈ 144 µM); MIC [34]: 32 mg/L (≈ 72 µM)
CC1(CNC2CC2)CN(c2nc3c(cc2F)c(=O)c(C(=O)O)cn3C2CC2)C/C1=N/OCc1ccccc1 (configuration not stated)	64 mg/L (≈ 123 µM)	> 128 mg/L	< 0.008 mg/L	2 mg/L (≈ 3.85 µM)	16 mg/L (≈ 30.8 µM)	64 mg/L (≈ 123 µM)	4 mg/L (≈ 7.7 µM)	> 128 mg/L	> 128 mg/L	2 mg/L (≈ 3.85 µM)	4 mg/L (≈ 7.7 µM)	128 mg/L (≈ 246 µM)	128 mg/L (≈ 246 µM)	2 mg/L (≈ 3.85 µM)	128 mg/L (≈ 246 µM)	0.5 mg/L (≈ 0.962 µM)	64 mg/L (≈ 123 µM)	0.5 mg/L (≈ 0.962 µM)	4 mg/L (≈ 7.7 µM)	2 mg/L (≈ 3.85 µM)	MIC [21]: 2 mg/L (≈ 3.85 µM); MIC [22]: 32 mg/L (≈ 61.6 µM); MIC [23]: 2 mg/L (≈ 3.85 µM); MIC [24]: 0.5 mg/L (≈ 0.962 µM); MIC [25]: 0.25 mg/L (≈ 0.481 µM); MIC [26]: 128 mg/L (≈ 246 µM); MIC [27]: 8 mg/L (≈ 15.4 µM); MIC [28]: 128 mg/L (≈ 246 µM); MIC [29]: 1 mg/L (≈ 1.92 µM); MIC [30]: > 128 mg/L; MIC [31]: 128 mg/L (≈ 246 µM); MIC [32]: > 128 mg/L; MIC [33]: 64 mg/L (≈ 123 µM); MIC [34]: 64 mg/L (≈ 123 µM)
CCO/N=C1/CN(c2c(F)cc3c(=O)c(C(=O)O)cn([C@@H]4C[C@@H]4F)c3c2OC)CC1CNC1CC1 (some centres not stated)	32 mg/L (≈ 65.2 µM)	> 32 mg/L	0.06 mg/L (≈ 0.122 µM)	8 mg/L (≈ 16.3 µM)	16 mg/L (≈ 32.6 µM)	16 mg/L (≈ 32.6 µM)	16 mg/L (≈ 32.6 µM)	> 32 mg/L	> 32 mg/L	4 mg/L (≈ 8.15 µM)	8 mg/L (≈ 16.3 µM)	32 mg/L (≈ 65.2 µM)	32 mg/L (≈ 65.2 µM)	16 mg/L (≈ 32.6 µM)	32 mg/L (≈ 65.2 µM)	0.06 mg/L (≈ 0.122 µM)	> 32 mg/L	0.03 mg/L (≈ 0.0612 µM)	8 mg/L (≈ 16.3 µM)	8 mg/L (≈ 16.3 µM)	MIC [21]: 4 mg/L (≈ 8.15 µM); MIC [22]: 4 mg/L (≈ 8.15 µM); MIC [23]: 8 mg/L (≈ 16.3 µM); MIC [24]: 0.25 mg/L (≈ 0.51 µM); MIC [25]: 2 mg/L (≈ 4.08 µM); MIC [26]: > 32 mg/L; MIC [27]: 8 mg/L (≈ 16.3 µM); MIC [28]: 32 mg/L (≈ 65.2 µM); MIC [29]: 2 mg/L (≈ 4.08 µM); MIC [30]: > 32 mg/L; MIC [31]: 32 mg/L (≈ 65.2 µM); MIC [32]: > 32 mg/L; MIC [33]: 32 mg/L (≈ 65.2 µM); MIC [34]: > 32 mg/L
